Reference: ChEMBL document CHEMBL1155014, “On the antibiotic activity of oxazolomycin” (2008)
Values after ≈ are worked out from the molar mass of the structure shown. Active and inactive are the calls of the source. The rule behind the calls is not given here.

Key:
Assay type in all cases: functional
Staphylococcus aureus [1] = assay: Antibacterial activity against Staphylococcus aureus NCTC 6571 at 4 mg/ml by hole plate method; details: for zone of inhibition at 4000 µg/mL: read-out: IZ
Outline: (§1)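 Hole-plate assay on bioassay plates seeded with the test organism. Compounds at 4 mg/ml in 7:3 DMSO/H2O were loaded into wells and incubated overnight at 37 °C. Inhibition zone diameters were then measured.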

Escherichia coli [2] = assay: Antibacterial activity against Escherichia coli X580 at 4 mg/ml by hole plate method; details: for zone of inhibition at 4000 µg/mL: read-out: IZ; outline: as §1
Escherichia coli [3] = assay: Antibacterial activity against Escherichia coli X580 by serial dilution
Outline: (§2)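 MIC estimated by serial dilution of compound, each dilution assayed by the hole-plate method (overnight, 37 °C). The end point is the dilution at which no inhibition zone is obtained.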

Escherichia coli [4] = assay: Antibacterial activity against Escherichia coli X580 at 4 mg/ml by hole plate method relative to cephalosporin C
Outline: (§3)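 Hole-plate diffusion: compound solutions at 4 mg/ml (7:3 DMSO/H2O) were placed in wells and incubated overnight at 37 °C. Inhibition zone diameters were measured, and potency was expressed as zone size per mg/ml relative to standards prepared with cephalosporin C.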

Staphylococcus aureus [5] = assay: Antibacterial activity against Staphylococcus aureus NCTC 6571 at 4 mg/ml by hole plate method relative to cephalosporin C; outline: as §3
Staphylococcus aureus [6] = assay: Antibacterial activity against Staphylococcus aureus NCTC 6571 by serial dilution; outline: as §2

Row | Compound | Activity (Staphylococcus aureus [1]) | Activity (Escherichia coli [2]) | zone of inhibition at 4000 µg/mL (Staphylococcus aureus [1]) [mm] | zone of inhibition at 4000 µg/mL (Escherichia coli [2]) [mm] | MIC (Escherichia coli [3]) [µg/mL] | Activity (Escherichia coli [4]) [millimeter/mg/ml] | Activity (Staphylococcus aureus [5]) [millimeter/mg/ml] | MIC (Staphylococcus aureus [6]) [µg/mL]
1 | C=CCNC(=O)C(C)(C)C1(O)CCCCC1 | inactive | inactive |  |  |  |  |  | 
2 | C=CCNC(=O)C(C)(C)C(O)Cc1ccccc1 (centres undefined) | inactive | inactive |  |  |  |  |  | 
3 | C/C(=C/C=C/c1ccccc1)C(O)C(C)(C)C(N)=O (centres undefined) |  |  | 14 | 28 | 1000 (≈ 3860 µM) | 0.03 | 0.05 | 
4 | C=CCNC(=O)C(C)(C)C(O)CCCCCCC (centres undefined) | inactive |  |  | 22 | 1000 (≈ 3920 µM) | 0.01 |  | 
5 | C=CCNC(=O)C(C)(C)C(O)CCCCc1ccccc1 (racemic) |  |  | 17 | 23 | 500 (≈ 1730 µM) | 0.01 | 0.08 | 4000 (≈ 13800 µM)
6 | C=CCNC(=O)C(C)(C)C(O)c1ccccc1 (racemic) | inactive | inactive |  |  |  |  |  | 
7 | CCCNC(=O)C(C)(C)C(O)c1ccccc1 (centres undefined) | inactive | inactive |  |  |  |  |  | 
8 | CC(C)(C(=O)NCc1ccc(Br)cc1)C(O)c1ccccc1 (centres undefined) | inactive | inactive |  |  |  |  |  | 
9 | C=CCNC(=O)C(C)(C)C(O)c1ccccc1/C=C/c1ccccc1 (centres undefined) |  |  | 14 | 20 | 500 (≈ 1490 µM) | 0.01 | 0.06 | 
10 | C#CCNC(=O)C(C)(C)C(O)c1ccccc1 (centres undefined) | inactive |  |  | 15 |  | 0.003 |  | 
11 | CC(C)(C(=O)NCc1ccccc1)C(O)c1ccccc1 (centres undefined) | inactive |  |  | 17 | 500 (≈ 1760 µM) | 0.005 |  | 
12 | CC(C)(C(N)=O)C(O)/C=C/c1ccccc1 (centres undefined) | inactive | inactive |  |  |  |  |  | 
